# A selection: hits, their analogues and other compounds. The true share with any hit is near 5.1%.
# NF-kB neuron act – raises NF-kB expression in human neuronal cells. fold change at 12.5 µM. NF-kB reporter expression; active compounds read high. AID 1239. hit rate 1.6% among 190,000; in the data active means fold change above about 3.3
# STAT3 inh-1 – STAT3 signaling inhibition; inhibition, % at 5.5 µM; hit rate 0.89% among 190,000; U3A cells, IL-6 STAT3-luciferase reporter, luminescence; host cell line lacks STAT1;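 active means inhibition above the mean inhibition across all screened compounds plus 3 SD, cut at about 44% in these data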;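 further: 0% = DMSO only wells and 100% = 100 µM nifuroxazide control wells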
# STAT1 activator – activators of IFN-gamma induced STAT1 signaling | activation (% of control), % at 5.5 µM | hit rate 2.6% among 200,000 | AID 932 | NIH 3T3 STAT1-luciferase reporter, luminescence; 100% = IFN-gamma alone, no compound;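 active means activation above the screen-wide mean activation plus 3 SD, cut at about 130% in these data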;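 further: raw ratio to IFN-gamma control signal so 100% means no change and 0% no light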
# APP 5'UTR act – activates APP 5'UTR luciferase reporter; hit rate 1% among 190,000; activation, % at 2 µM; SH-SY5Y APP 5'UTR luciferase reporter, luminescence; zero percent = DMSO vehicle wells;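 active means activation above a set limit, based on mean plus 3 SD of controls, cut at about 140% in these data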
# STAT3 activator – activators of IL-6 induced STAT3 signaling. U3A cells, IL-6 STAT3-luciferase reporter, luminescence; 100% = signal with IL-6 EC80 alone. activation (% of control), % at 5.6 µM. hit rate 0.91% among 190,000;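 active means activation above the screen-wide mean of compound activation plus 3 SD, cut at about 130% in these data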;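 further: 0% = background luminescence of wells with medium and substrate only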
#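 Test system: Human STAT1-deficient U3A cells with stable STAT3-luciferase reporter | Also added: Interleukin-6, 33 ng/mL | Timing: Compound pre-incubation 1 h before IL-6, then 6 h stimulation at 37 °C | Technique: Luciferase reporter luminescence | Read-out: Percent of IL-6-only median luminescence | Benchmarks: IL-6-only wells as 100% reference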
# STAT1 inh – reduces IFN-gamma driven STAT1 reporter signal; hit rate 0.35% among 200,000; inhibition, % at 5.5 µM; NIH 3T3 STAT1-luciferase reporter, luminescence;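 active means inhibition above a set limit, the mean inhibition across all tested compounds plus 3 SD, cut at about 34% in these data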;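 further: 0% = IFN-gamma with DMSO and 100% = IFN-gamma with 300 µM nifuroxazide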
# STAT3 inh-2 – confirmation of STAT3 signaling inhibitors | shares compounds with STAT3 inh-1 | U3A cells, IL-6 STAT3 luciferase reporter, luminescence; cell line lacks STAT1 | inhibition, % at 5.7 µM | hit rate 45% among 1,200;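 active means inhibition above the hit cutoff computed for the primary STAT3 screen, cut at about 44% in these data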;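 further: 0% = IL-6 plus DMSO and 100% = IL-6 plus nifuroxazide control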
# NFkB inh STAT3ct – inhibits NF-kappaB, counter-screen to STAT3 inhibitors. shares compounds with STAT3 inh-1. hit rate 36% among 1,200. HEK293T NF-kB luciferase reporter, TNF-alpha induced. inhibition, % at 5.7 µM;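 active means inhibition above the mean of solvent-only control wells plus 3 SD, cutoff set per campaign, cut at about 13% in these data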;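 further: 0% = TNF-alpha with DMSO and 100% = TNF-alpha with MG high control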
# STAT1 inh 2 – inhibits STAT1, counter-screen to STAT3 inhibitors | shares compounds with STAT3 inh-1 | NIH 3T3 STAT1-luciferase reporter, IFN-gamma induced, luminescence | inhibition, % at 5.7 µM | hit rate 27% among 1,200;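 active means inhibition above the mean plus 3 SD of solvent-only control wells, limit set per screening run, cut at about 16% in these data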;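 further: 0% = DMSO with IFN-gamma and 100% = nifuroxazide control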
# Starred values were filed as active, the others as inactive; nt = no result given.
SMILES,NF-kB neuron act,STAT3 inh-1,STAT1 activator,APP 5'UTR act,STAT3 activator,STAT1 inh,STAT3 inh-2,NFkB inh STAT3ct,STAT1 inh 2
Cc1cccc(NS(=O)(=O)c2cc(C(=O)OC(C)C(=O)NCc3ccc4c(c3)OCO4)ccc2C)c1 (stereo not given),0.71,1.0,92.1,5.6,99.8,8.8,nt,nt,nt
CCOC(=O)c1c(NC(=O)Cn2nc(C(=O)O)c3ccccc3c2=O)sc(CC)c1C,1.01,-2.3,96.5,-0.1,103.1,1.4,nt,nt,nt
CCOC(=O)c1[nH]c(C)c(C(=O)OCC(=O)N(C)C2CCS(=O)(=O)C2)c1C (stereo not given),1.59,6.2,107.2,-2.7,96.7,-9.5,nt,nt,nt
CCOC(=O)C1CCN(C(c2cccnc2)c2c(NC(=O)c3ccco3)sc(C)c2C)CC1 (stereo not given),0.92,50.0*,94.2,9.3,57.5,6.3,63.5*,14.3*,-2.2
CC(=O)Nc1ccc(S(=O)(=O)Oc2ccc(N3C(=O)C4CCCCC4C3=O)cc2)cc1 (stereo not given),0.94,73.1*,84.3,4.8,42.7,17.1,61.1*,20.4*,18.5*
CN(Cc1ccccc1NS(=O)(=O)c1ccc2ccccc2c1)C1CCCCC1,0.83,-4.2,96.2,-1.9,104.6,2.6,nt,nt,nt
COc1ccc(N(C(=O)c2ccccc2)S(=O)(=O)c2cccs2)cc1,0.97,3.6,87.5,2.5,106.6,12.0,nt,nt,nt
O=C(NNC(=S)Nc1ccc(F)c(Cl)c1)c1ccccc1Br,1.3,12.8,108.8,21.1,91.3,-12.3,nt,nt,nt
Cc1ccc(F)cc1NC(=O)C1CC(=O)N(CCc2ccccc2)C1 (stereo not given),1.15,8.8,96.7,14.8,94.7,2.8,nt,nt,nt
CCOc1ccc(N/C=C/C(=O)c2ccccc2)c([N+](=O)[O-])c1,1.01,84.9*,87.2,156.7*,28.0,14.0,59.1*,45.3*,-30.1
CCN1CCN(C(=O)c2cc(COc3ccc4ncccc4c3)on2)CC1,1.08,45.4*,78.0,6.5,64.5,22.3,41.6,12.4,18.2*
CCn1c(SCC(=O)NC(C)(C)C)nnc1-c1ccccn1,0.96,-0.8,96.0,-4.3,104.6,4.3,nt,nt,nt
O=C(Nc1ccc(S(=O)(=O)Nc2ccccc2)cc1)c1ccc(CN2CCOCC2)cc1,0.75,83.9*,78.5,8.0,30.9,21.3,77.5*,27.5*,4.5
CCCC(=O)Nc1ccc2c(c1)nc1n2CCN(C2CCCCC2)C1,1.42,0.9,92.0,17.4,101.2,6.9,nt,nt,nt
O=C1C(C=Nc2ccc(F)cc2)=C(O)c2ccccc21,7.14*,50.9*,148.6*,148.0*,58.8,-51.0,-31.1,-57.4,-213.2
COc1ccc(-c2noc(Cc3ccccc3OC)n2)cc1,1.45,9.1,122.4,20.1,95.4,-24.6,nt,nt,nt
COc1ccc(COC(=O)NNC(=O)c2ccc(OC)cc2)cc1,1.04,9.9,104.8,0.8,93.5,-3.9,nt,nt,nt
CC1(C)CC(=O)C=C(NC2=CC3OC(c4ccccc4)OCC3OC2=O)C1 (stereo not given),1.02,45.1*,85.8,-18.8,63.4,14.8,42.4,23.2*,18.1*
O=C(CSc1ccc(-c2ccccn2)nn1)c1ccccc1,1.59,3.2,122.8,38.9,101.7,-27.4,nt,nt,nt
Clc1ccc(OCc2cn3cccnc3n2)c2ncccc12,1.29,-5.2,124.4,17.7,107.2,-26.3,nt,nt,nt
CCOC(=O)c1nnn(-c2nonc2N)c1-c1ccc(F)cc1,1.21,-3.2,95.6,-44.4,109.7,4.4,nt,nt,nt
O=C(COc1ccc([N+](=O)[O-])cc1)Nc1ccncc1,0.88,14.5,95.0,-7.4,91.1,4.0,nt,nt,nt
O=C(Nc1ccc(S(=O)(=O)N2CCN(Cc3ccccc3)CC2)cc1)c1cnccn1,0.98,82.0*,80.8,-7.7,35.6,21.1,74.6*,25.1*,22.6*
CCCOc1ccc(Cn2cnc3ccccc32)cc1,0.68,47.6*,86.6,-1.6,62.5,14.5,28.7,-1.1,7.3
Cc1ccc(C(=O)/C=C/Nc2cccc(O)c2)cc1,13.3*,94.2*,92.4,138.4*,23.8,6.6,90.0*,32.5*,34.0*
SMILES,NF-kB neuron act,STAT3 inh-1,STAT1 activator,APP 5'UTR act,STAT3 activator,STAT1 inh,STAT3 inh-2,NFkB inh STAT3ct,STAT1 inh 2
Cc1ccc(NC(=O)Cc2nn(C)c(=O)c3ccccc23)cc1F,0.87,84.8*,79.5,-8.1,29.7,30.1,76.7*,25.3*,22.6*
COc1cc(OC)c(C2=Nc3ccc(Br)cc3C(c3ccccc3)N2CC(=O)NN)cc1OC (stereo not given),1.16,2.5,96.4,6.6,99.2,2.8,nt,nt,nt
CCCOC(=O)c1ccc(OCC(O)Cn2c(C)nc3ccccc32)cc1 (stereo not given),1.35,60.6*,76.5,0.2,50.3,22.9,62.8*,20.1*,22.7*
O=C(Nc1cccnc1Cl)c1ccc2c(Cl)c3c(nc2c1)CCC3,5.93*,56.3*,135.3*,242.3*,54.4,-36.9,11.8,-38.7,-95.8
CC(C)COc1ccc(-c2nnc(-c3ccco3)o2)cc1,4.26*,63.2*,115.6,187.2*,50.0,-18.9,42.1,-2.6,-52.5
CC1CCCN(C(=O)c2ccc(S(=O)(=O)N3CCC(c4nc5ccccc5s4)CC3)cc2)C1 (stereo not given),nt,52.7*,106.5,-0.1,57.1,-3.6,50.3*,14.3*,18.0*
CC1(C)CC(=O)C2=C(C1)N1C(=C(C#N)C2c2ccc(Cl)cc2)N=C(N)c2ccccc21 (stereo not given),0.49,-33.8,105.3,0.9,129.0,-5.8,nt,nt,nt
COc1cc(/C=N/NC(=S)N/N=C/c2cc(OC)c(OC)c(OC)c2)cc(OC)c1OC,1.22,-14.4,111.7,-0.8,109.5,-13.2,nt,nt,nt
Cc1ccc(NC(=O)CN2CCCN(S(=O)(=O)c3ccc(Br)s3)CC2)cc1,0.96,-1.0,92.3,-6.8,107.0,8.3,nt,nt,nt
CCC(C(=O)NNC(=O)c1cnccn1)c1ccccc1 (stereo not given),0.91,-7.2,97.0,3.8,108.5,3.4,nt,nt,nt
CN(C)c1ccc(C(=S)Nc2ccccc2)cc1,2.94,57.2*,138.8*,132.2,52.9,-43.9,23.2,-36.8,-108.6
NC(=S)n1[nH]c(-c2ccc([N+](=O)[O-])cc2)c(N=Nc2ccc(Cl)cc2)c1=O,0.57,61.1*,73.0,-30.4,51.4,27.2,53.7*,13.5*,36.8*
COc1ccc(O)c(C(=O)c2coc(=N)c(C(=O)Nc3ccc(SC(F)F)cc3)c2)c1,0.71,10.6,88.1,6.7,98.0,11.0,nt,nt,nt
CCCCCc1ccc(OCCCC[n+]2cccc(C)c2)c(CCCCC)c1,1.11,58.0*,73.6,-14.2,54.3,27.4,48.4*,-1.4,26.3*
CCOC(=O)C1(CCCc2ccccc2)CCN(C(=O)CCn2cncn2)CC1,0.71,3.6,107.6,16.4,98.9,-10.2,nt,nt,nt
CCCCC1(C(=O)OCC)CC(CSC(=N)N)OC1=O (stereo not given),nt,4.2,101.7,25.9,101.7,-1.4,nt,nt,nt
COc1ccc2c(c1)-c1nc(NC(=O)c3ccco3)sc1CC2,1.15,27.6,112.8,54.2,78.7,-14.1,nt,nt,nt
